In ChEMBL document CHEMBL4396890, “Synthesis, Biological Evaluation, Structure-Activity Relationship, and Mechanism of Action Studies of Quinoline-Metronidazole Derivatives Against Experimental Visceral Leishmaniasis” (J Med Chem, 2019):
Activity calls are given as the source filed them. The calls are words filed in the database; no cut-off is given here.

What was measured:
Leishmania donovani [1] = experiment: Antileishmanial activity against Leishmania donovani MHOM/IN/80/Dd8 amastigotes harboring luciferase reporter gene infected in mouse J774 cells at 25 uM after 48 hrs by Steady-Glo luminescence assay relative to control; assay type: functional; conditions: for inhibition at 25 µM: MHOM/IN/80/Dd8, J774, 48 h
Method in brief: (§1)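 Infection of J774 macrophages with L. donovani Dd8 promastigotes at a 1:8 cell:parasite ratio. Compounds were diluted 2-fold in RPMI over 3.125–100 μM final and applied for 48 h. Amastigote inhibition was read by luciferase (RLU) or by Giemsa count of amastigotes per 100 macrophages. IC50 was from dose–response; n = 3 independent experiments done in replicate.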

Leishmania donovani [2] = experiment: Antileishmanial activity against Leishmania donovani MHOM/IN/80/Dd8 promastigotes harboring luciferase reporter gene at 25 uM after 48 hrs by Steady-Glo luminescence assay relative to control; assay type: functional; conditions: for inhibition at 25 µM: MHOM/IN/80/Dd8, 48 h
Method in brief: (§2)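 Luciferase-expressing L. donovani Dd8 promastigotes were grown at 24 °C in M199 with 10% heat-inactivated FBS and G418 20 μg/mL. They were treated at varied concentrations for 24 and 48 h, and inhibition was read as relative luminescence units versus untreated control. IC50 was from dose–response; screening values are mean ± SD of at least three experiments in duplicate.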

Leishmania donovani [3] = experiment: Antileishmanial activity against Leishmania donovani MHOM/IN/80/Dd8 amastigotes harboring luciferase reporter gene infected in mouse J774 cells at 50 uM after 48 hrs by Steady-Glo luminescence assay relative to control; assay type: functional; conditions: for inhibition at 50 µM: MHOM/IN/80/Dd8, J774, 48 h; method in brief: as §1
Leishmania donovani [4] = experiment: Antileishmanial activity against Leishmania donovani MHOM/IN/80/Dd8 promastigotes harboring luciferase reporter gene at 50 uM after 48 hrs by Steady-Glo luminescence assay relative to control; assay type: functional; conditions: for inhibition at 50 µM: MHOM/IN/80/Dd8, 48 h; method in brief: as §2
Leishmania donovani [5] = experiment: Antileishmanial activity against Leishmania donovani MHOM/IN/80/Dd8 amastigotes harboring luciferase reporter gene infected in mouse J774 cells after 48 hrs by Giemsa staining-based microscopic assay; assay type: functional, organism-based; conditions: MHOM/IN/80/Dd8, J774, 48 h; method in brief: as §1
[6] = Toxicity in BALB/c mouse infected with Leishmania donovani MHOM/IN/80/Dd8 promastigotes assessed as death at 25 mg/kg, po administered once daily for 5 days measured up to 7 days post dose; assay type: organism-based; conditions: in vivo
Method in brief: (§3)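 BALB/c mice (20 ± 2 g) were infected by tail-vein injection of 2 × 10^7 stationary-phase promastigotes. From day 15 they were given miltefosine 25 mg/kg orally, suspended in triple-distilled water, daily for 5 days, and killed at day 7 post-treatment. Survival, health and body weight were monitored; 5 mice per group.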

[7] = Selectivity index, ratio of CC50 for mouse J774 cells to IC50 for antileishmanial activity against Leishmania donovani MHOM/IN/80/Dd8 harboring luciferase reporter gene
Leishmania donovani [8] = experiment: Antileishmanial activity against Leishmania donovani MHOM/IN/80/Dd8 promastigotes infected in BALB/c mouse assessed as reduction in parasite load in spleen at 25 mg/kg, po administered once daily for 5 days measured 7 days post dose by giemsa staining-based assay relative to control; assay type: functional; parameters: scale not given: the % may be the effect or the level left
Method in brief: (§4)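 Reference-drug arm of the same infection model (BALB/c mice, 15-day infection, 2 × 10^7 promastigotes iv). Drug was suspended in triple distilled water and given orally at 25 mg/kg/day for 5 days, 5 mice per group. Hepatic and splenic burden was taken at day 7 post-treatment by Giemsa stamp smears, as LDU.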

Leishmania donovani [9] = experiment: Antileishmanial activity against Leishmania donovani MHOM/IN/80/Dd8 amastigotes harboring luciferase reporter gene infected in mouse J774 cells after 48 hrs by Steady-Glo luminescence assay; assay type: functional, organism-based; conditions: MHOM/IN/80/Dd8, J774, 48 h; method in brief: as §1
[10] = Selectivity index, ratio of CC50 for […] Vero cells to IC50 for antileishmanial activity against Leishmania donovani MHOM/IN/80/Dd8 harboring luciferase reporter gene; assay type: toxicity
Method in brief: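 J774 macrophages and Vero cells were exposed to 12.5–400 μM for 48 h, with viability by MTT. CC50 was derived, and SI was calculated as CC50 divided by anti-amastigote IC50 in each cell type.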

Leishmania donovani [11] = experiment: Antileishmanial activity against Leishmania donovani MHOM/IN/80/Dd8 promastigotes infected in BALB/c mouse assessed as reduction in parasite load in liver at 25 mg/kg, po administered once daily for 5 days measured 7 days post dose by giemsa staining-based assay relative to control; assay type: functional; parameters: scale not given: the % may be the effect or the level left; method in brief: as §4
[12] = Toxicity in BALB/c mouse infected with Leishmania donovani MHOM/IN/80/Dd8 promastigotes assessed as effect on health at 25 mg/kg, po administered once daily for 5 days measured up to 7 days post dose; assay type: organism-based; conditions: in vivo; method in brief: as §3
[13] = Toxicity in BALB/c mouse infected with Leishmania donovani MHOM/IN/80/Dd8 promastigotes assessed as reduction in body weight at 25 mg/kg, po administered once daily for 5 days measured up to 7 days post dose; assay type: organism-based; conditions: in vivo; method in brief: as §3
Leishmania donovani [14] = experiment: Induction of mitochondrial potential loss in Leishmania donovani MHOM/IN/80/Dd8 promastigotes assessed as shift in red to green fluorescence at 50 uM by JC1 dye-based flow cytometry (reference value: 7.37%); assay type: functional
Leishmania donovani [15] = experiment: Antileishmanial activity against Leishmania donovani MHOM/IN/80/Dd8 promastigotes infected in BALB/c mouse assessed as reduction in parasite load in liver at 50 mg/kg, ip administered once daily for 5 days measured 7 days post dose by giemsa staining-based assay relative to control; assay type: functional; parameters: scale not given: the % may be the effect or the level left
Method in brief: (§5)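 Hamster-passaged strain was transformed to promastigotes. Stationary-phase cells (2 × 10^7 in 0.2 mL PBS) were injected into the tail vein of BALB/c mice. From day 15 post-infection, mice received compound ip in 8% DMSO in PBS for 5 consecutive days, 5 mice per group. Mice were killed day 7 post-treatment. Liver and spleen burden was read from Giemsa-stained stamp smears as LDU.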

[16] = Toxicity in BALB/c mouse infected with Leishmania donovani MHOM/IN/80/Dd8 promastigotes assessed as death at 12.5 to 200 mg/kg, ip administered once daily for 5 days measured up to 7 days post dose; assay type: organism-based; conditions: in vivo
Method in brief: (§6)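 BALB/c mice (20 ± 2 g) were infected by tail-vein injection of 2 × 10^7 stationary-phase promastigotes. At day 15 they received ip doses in 8% DMSO/PBS for 5 consecutive days and were killed at day 7 post-treatment. Survival, general health and body weight were monitored; 5 mice per group.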

Leishmania donovani [17] = experiment: Antileishmanial activity against Leishmania donovani MHOM/IN/80/Dd8 promastigotes infected in BALB/c mouse assessed as reduction in parasite load in spleen at 50 mg/kg, ip administered once daily for 5 days measured 7 days post dose by giemsa staining-based assay relative to control; assay type: functional; parameters: scale not given: the % may be the effect or the level left; method in brief: as §5
[18] = Toxicity in BALB/c mouse infected with Leishmania donovani MHOM/IN/80/Dd8 promastigotes assessed as effect on health at 50 mg/kg, ip administered once daily for 5 days measured up to 7 days post dose; assay type: organism-based; conditions: in vivo; method in brief: as §6
[19] = Toxicity in BALB/c mouse infected with Leishmania donovani MHOM/IN/80/Dd8 promastigotes assessed as death at 50 mg/kg, ip administered once daily for 5 days measured up to 7 days post dose; assay type: organism-based; conditions: in vivo; method in brief: as §6
[20] = Toxicity in BALB/c mouse infected with Leishmania donovani MHOM/IN/80/Dd8 promastigotes assessed as effect on health at 12.5 to 200 mg/kg, ip administered once daily for 5 days measured up to 7 days post dose; assay type: organism-based; conditions: in vivo; method in brief: as §6
[21] = Toxicity in BALB/c mouse infected with Leishmania donovani MHOM/IN/80/Dd8 promastigotes assessed as reduction in body weight at 50 mg/kg, ip administered once daily for 5 days measured up to 7 days post dose; assay type: organism-based; conditions: in vivo; method in brief: as §6
[22] = Toxicity in BALB/c mouse infected with Leishmania donovani MHOM/IN/80/Dd8 promastigotes assessed as reduction in body weight at 12.5 to 200 mg/kg, ip administered once daily for 5 days measured up to 7 days post dose; assay type: organism-based; conditions: in vivo; method in brief: as §6

| Structure (SMILES) | inhibition at 25 µM (Leishmania donovani [1]) | inhibition at 25 µM (Leishmania donovani [2]) | inhibition at 50 µM (Leishmania donovani [3]) | inhibition at 50 µM (Leishmania donovani [4]) | further results |
| --- | --- | --- | --- | --- | --- |
| Cc1ncc([N+](=O)[O-])n1CCOc1cccc(-c2cc(-c3ccccc3)c3ccccc3n2)c1 | 31.2% | 43% | 66.4% | 63% | – |
| Cc1ncc([N+](=O)[O-])n1CCOc1ccc(-c2cc(-c3ccccc3)c3ccc(Br)cc3n2)cc1 | 33.8% | 41.3% | 60.3% | 63.9% | – |
| Cc1ncc([N+](=O)[O-])n1CCOc1cccc(-c2cc(-c3ccccc3)c3cc([N+](=O)[O-])ccc3n2)c1 | – | – | 10.4% | – | inhibition (Leishmania donovani [1]): inactive; inhibition (Leishmania donovani [2]): inactive; inhibition (Leishmania donovani [4]): inactive |
| CCCCCCCCCCCCCCCCOP(=O)([O-])OCC[N+](C)(C)C [MILTEFOSINE] | 98.3% | 97.2% | 99.2% | 99.5% | IC50 (Leishmania donovani [5]): 9.59 µM; Activity [6]: Non-Toxic; selectivity ratio [7]: 5.8; Activity (Leishmania donovani [8]): >98%; IC50 (Leishmania donovani [9]): 9.59 µM; selectivity ratio [10]: 5.3; Activity (Leishmania donovani [11]): >98%; Activity [12]: Non-Toxic; Activity [13]: Non-Toxic |
| N#CC(C#N)=NNc1cccc(Cl)c1 [CARBONYL CYANIDE M-CHLOROPHENYLHYDRAZONE] | – | – | – | – | Activity (Leishmania donovani [14]): 95.49% |
| Cc1ncc([N+](=O)[O-])n1CCOc1cccc(-c2cc(-c3ccccc3)c3cc(Br)ccc3n2)c1 | 29.5% | 30.2% | 65.3% | 60.8% | – |
| Cc1ncc([N+](=O)[O-])n1CCOc1ccc(-c2cc(-c3ccccc3Cl)c3cc(Cl)ccc3n2)cc1 | 12.1% | 38.2% | 27.2% | 61.7% | – |
| Cc1ncc([N+](=O)[O-])n1CCO [METRONIDAZOLE] | 31.2% | 41.3% | 68.1% | 62.2% | Activity [6]: Non-Toxic; Activity (Leishmania donovani [15]): 40.8%; Activity [16]: Non-Toxic; Activity (Leishmania donovani [17]): 36.6%; Activity [18]: Non-Toxic; Activity [19]: Non-Toxic; Activity [20]: Non-Toxic; Activity [21]: Non-Toxic; Activity [22]: Non-Toxic; Activity [12]: Non-Toxic; Activity [13]: Non-Toxic |
| Cc1ncc([N+](=O)[O-])n1CCOc1ccc(-c2cc(-c3ccccc3)c3cc(Cl)ccc3n2)cc1 | 34.2% | 45.3% | 64.4% | 65.8% | – |
| Cc1ncc([N+](=O)[O-])n1CCOc1cccc(-c2cc(-c3ccccc3Cl)c3cc(Cl)ccc3n2)c1 | – | 12.3% | – | 26% | inhibition (Leishmania donovani [1]): inactive; inhibition (Leishmania donovani [3]): inactive |
| Cc1ncc([N+](=O)[O-])n1CCOc1cccc(-c2cc(-c3ccccc3)c3cc(Cl)ccc3n2)c1 | 38.2% | 41.2% | 59.2% | 58.2% | – |
| Cc1ncc([N+](=O)[O-])n1CCOc1ccc(-c2cc(-c3ccccc3)c3ccccc3n2)cc1 | 45.3% | 78.2% | 67.7% | 93.2% | – |
| Cc1ncc([N+](=O)[O-])n1CCOc1ccc(-c2cc(-c3ccccc3F)c3cc(Cl)ccc3n2)cc1 | 23.4% | 34.4% | 63.6% | 59.1% | – |
| Cc1ncc([N+](=O)[O-])n1CCOc1cccc(-c2cc(-c3ccccc3F)c3cc(Cl)ccc3n2)c1 | – | – | 12.1% | – | inhibition (Leishmania donovani [1]): inactive; inhibition (Leishmania donovani [2]): inactive; inhibition (Leishmania donovani [4]): inactive |
| c1ccc2ncccc2c1 [QUINOLINE] | 64.5% | 42.4% | 83.6% | 80.2% | Activity [6]: Non-Toxic; Activity (Leishmania donovani [15]): 58.2%; Activity [16]: Non-Toxic; Activity (Leishmania donovani [17]): 55.2%; Activity [18]: Non-Toxic; Activity [19]: Non-Toxic; Activity [20]: Non-Toxic; Activity [21]: Non-Toxic; Activity [22]: Non-Toxic; Activity [12]: Non-Toxic; Activity [13]: Non-Toxic |
